Test results taken from ChEMBL document CHEMBL4342502, “Synthesis and Antichlamydial Activity of Molecules Based on Dysregulators of Cylindrical Proteases” (J Med Chem, 2020).
Calls of active or inactive are those of the source. The calls are words filed in the database; no cut-off is given here.

Tests used:
[1] = Half life in human liver microsomes at 1 ug/ml measured up to 60 mins by LC-MS/MS analysis; assay type: ADME, Microsome; details: microsomes, 1 h
Outline: (§1)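 Human liver microsomes (1.0 mg/mL protein) in 100 mM phosphate pH 7.4 with 10 mM MgCl2 and 2 mM NADPH, preincubated 10 min at 37 °C. Reaction started with compound at 1 μg/mL. Sampled at 0, 5, 15, 20, 30, 45 and 60 min and quenched in methanol with internal standard. Controls: no NADPH (negative), testosterone (positive). Analysed by LC-MS/MS, triplicate.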

Staphylococcus aureus = assay: Antibacterial activity against Staphylococcus aureus JE2 assessed as bacterial death up to 256 ug/ml measured after 16 hrs by broth microdilution method; assay type: functional, organism-based
Outline: (§2)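 Broth microdilution in Mueller Hinton broth, triplicate. Direct colony suspension at 1.5 x 10^8 CFU/mL diluted to ~10^5 CFU/mL. Serial dilutions made from DMSO stocks at 1 mg/mL; vancomycin positive control, blank medium negative control. Incubated 16 h at optimum temperature. MIC is the lowest concentration without visible growth at 600 nm; mean of triplicate determinations.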

[2] = Hepatic intrinsic clearance in human liver microsomes at 1 ug/ml measured per kg body weight up to 60 mins by LC-MS/MS analysis; assay type: ADME, Microsome; details: 1 h
Klebsiella pneumoniae = assay: Antibacterial activity against Klebsiella pneumoniae ATCC 700603 assessed as bacterial growth inhibition at 32 ug/ml measured after 16 hrs by broth microdilution method; assay type: functional, organism-based
Cryptococcus neoformans = assay: Antifungal activity against Cryptococcus neoformans var. grubii H99 ATCC […] as fungal growth inhibition at 32 ug/ml measured after 16 hrs by broth microdilution method; assay type: functional, organism-based; details: var. grubii H99 ATCC 208821
Escherichia coli = assay: Antibacterial activity against Escherichia coli K12 assessed as bacterial death up to 256 ug/ml measured after 16 hrs by broth microdilution method; assay type: functional, organism-based; details: K-12; outline: as §2
Chlamydia trachomatis [3] = assay: Anti-chlamydial activity against Chlamydia trachomatis Serovar LGV-L2 infected in Hep2 cells assessed as inhibition of chlamydial inclusion at 50 ug/ml treated at 8 hrs post infection and measured at 24 hrs post-infection by immunofluorescence assay; assay type: functional, organism-based
Outline: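 HEp-2 cells infected with C. trachomatis serovar L2. Compounds at 50 μg/mL added 8 hpi; inclusion number and size assessed by immunofluorescence at 24 hpi against untreated cells. Cell morphology and viability checked by phase-contrast microscopy.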

[4] = (§3) Activation of recombinant mouse C-terminal 6xHis-tagged ClpP expressed in Escherichia coli assessed as induction of casein degradation at 0.1 to 1 uM using FITC-labelled casein as substrate pretreated with enzyme for 30 mins followed by substrate addition and measured every 3 mins for 3 hrs in absence of AAA+ chaperone by fluorescence based tecan-plate reader assay
Outline: (§4)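 Recombinant C-terminal His6-tagged ClpP, expressed in a clpAPX-null E. coli strain and purified (mammalian ClpP without mitochondrial signal, codon-optimized). ClpP at 1 or 0.1 μM (E. coli), 1 μM (human, mouse) or 6 μM (chlamydial ClpP1 and ClpP2) preincubated with compound or DMSO, 30 min, 32 °C, in HEPES pH 7.6/KCl/MgCl2/DTT/glycerol buffer. 20 μM FITC-casein then added. Fluorescence (ex 490/em 525 nm) read every 3 min for 3 h. At least three runs on at least two protein preparations.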

[5] = Intrinsic clearance in human liver microsomes at 1 ug/ml measured per mg protein up to 60 mins by LC-MS/MS analysis; assay type: ADME, Microsome; details: microsomes, 1 h; outline: as §1
Chlamydia trachomatis [6] = assay: (§5) Anti-chlamydial activity against Chlamydia trachomatis Serovar LGV-L2 infected in Hep2 cells assessed as reduction in chlamydial inclusion growth by measuring appearance of small and irregular inclusions at 50 ug/ml treated at 8 hrs post-infection and 24 hrs later re-infecting fresh Hep2 cells monolayer with infected cells and measured at 24 hrs post re-infection by immunofluorescence staining based microscopy analysis; assay type: functional, organism-based
Outline: (§6)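 HEp-2 cells in DMEM with 10% FBS, infected with C. trachomatis L2 at MOI 1. Compounds added 8 hpi in triplicate; DMSO stocks at 50 mg/mL. At 24 hpi lysates collected in sucrose storage medium, frozen at −80 °C, and used to infect fresh HEp-2 monolayers in 10-fold dilutions. After 24 h, stained with goat anti-MOMP and Alexa488 secondary. Inclusions counted in 15 fields at 20x; IFU = mean count per field corrected for dilution.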

Chlamydia trachomatis [7] = assay: (§7) Bacteriostatic activity against Chlamydia trachomatis Serovar LGV-L2 infected in Hep2 cells assessed as reduction of inclusion size at 50 ug/ml treated at 8 hrs post infection and incubated for 16 hrs followed by compound washout and further incubated for 24 hrs by immunofluorescence staining based microscopic assay; assay type: functional, organism-based
Outline: (§8)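 Medium was then removed, wells washed three times with Hanks' balanced salt solution, and compound-free medium added; incubation continued 24 h. Read-out by IFU re-infection and anti-MOMP immunofluorescence, as in the IFU protocol.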

Chlamydia trachomatis [8] = assay: as §5, with “12.5” for “50”, “analysis relative to control” for “analysis”; assay type: functional; details: Serovar LGV-L2, HEp-2; outline: as §6
Chlamydia trachomatis [9] = assay: Inhibition of recombinant Chlamydia trachomatis Serovar LGV-L2 C-terminal 6xhis-tagged ClpP1/ClpP2 dimer expressed in Escherichia coli at 0.1 to 1 uM by […] fluorescent peptide assay
[10] = Drug metabolism in human liver microsomes assessed as 1-[4-[(4-chlorophenyl)methyl]piperazin-1-yl]-2-methyl-2-[[5-(trifluoromethyl)-2-pyridyl]sulfonyl]propan-1-one formation at 1 ug/ml after 10 to 60 mins by LC-MS/MS analysis; assay type: ADME, Microsome
HEp-2 = assay: Toxicity in human Hep2 cells infected with Chlamydia trachomatis Serovar LGV-L2 at 100 ug/ml treated at 8 hrs post-infection and 24 hrs later re-infecting fresh Hep2 cells monolayer with infected cells and measured at 24 hrs post re-infection by immunofluorescence staining based microscopy analysis; assay type: cell-based
[11] = Cytotoxicity against immortal human HaCaT cells assessed as reduction in cell viability at 50 ug/ml after 24 hrs by CCK-8 assay relative to control; assay type: cell-based; details: read-out: INH
Outline: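 HeLa 229 and HaCaT cells in DMEM with 10% FBS and 1% penicillin/streptomycin, 37 °C, 5% CO2, seeded at 5000 cells/well. Next day treated with 50 μg/mL in triplicate, with matching DMSO controls. After 24 h, CCK-8 added for 2 h; corrected absorbance read at 450 nm.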

Chlamydia trachomatis [12] = assay: Anti-Chlamydial activity against Chlamydia trachomatis Serovar LGV-L2 infected in Hep2 cells assessed as reduction in size and number of chlamydial inclusion at 5.2 to 50 ug/ml treated at 8 hrs post-infection and 24 hrs later re-infecting fresh Hep2 cells monolayer with infected cells and measured at 24 hrs post re-infection by immunofluorescence staining based microscopy analysis; assay type: functional, organism-based; outline: as §6
[13] = target: ATP-dependent Clp protease proteolytic subunit (Escherichia coli (strain K12)) (UniProt P0A6G7); assay: as §3, with “recombinant” for “recombinant mouse C-terminal 6xHis-tagged ClpP expressed in”, “coli ClpP” for “coli”; outline: as §4
Chlamydia trachomatis [14] = assay: as §7, with “Anti-chlamydial activity” for “Bacteriostatic activity”, “reduction in chlamydial” for “reduction of”, “inclusion yield” for “inclusion size”, “for 48” for “for 24”; assay type: functional, organism-based
Chlamydia trachomatis [15] = assay: as §5, with “50 to 100” for “50”; assay type: functional, organism-based; outline: as §6
Chlamydia trachomatis [16] = assay: as §7, with “loss” for “reduction”, “morphology” for “size”; assay type: functional, organism-based; outline: as §8

Chain of ATP-dependent Clp protease proteolytic subunit (Escherichia coli (strain K12)) (P0A6G7 whole entry): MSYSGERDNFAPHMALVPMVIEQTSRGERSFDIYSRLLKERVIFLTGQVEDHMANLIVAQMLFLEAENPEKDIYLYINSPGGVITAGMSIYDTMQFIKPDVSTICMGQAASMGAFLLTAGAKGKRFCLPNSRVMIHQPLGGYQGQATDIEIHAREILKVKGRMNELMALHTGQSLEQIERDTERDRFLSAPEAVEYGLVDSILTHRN

**Q.** For `CC(C)(C(=O)NCCCc1ccccc1)S(=O)(=O)c1ccc(C(F)(F)F)cc1`, which t1/2 [1] is on record?
**A.** 6.13 min

**Q.** What about the Activity (Staphylococcus aureus) of the same molecule?
**A.** inactive

**Q.** What about the CLH [2] of the same molecule?
**A.** 891 mL/min/kg

**Q.** What about the inhibition (Klebsiella pneumoniae) of the same molecule?
**A.** inactive

**Q.** What about the inhibition (Cryptococcus neoformans) of the same molecule?
**A.** inactive

**Q.** What about the Activity (Escherichia coli) of the same molecule?
**A.** inactive

**Q.** What about the inhibition (Chlamydia trachomatis [3]) of the same molecule?
**A.** Active

**Q.** What about the Activity [4] of the same molecule?
**A.** Active

**Q.** What about the microsomal intrinsic clearance [5] of the same molecule?
**A.** 113.09 µL/min

**Q.** Which results are given for `CC(C)(C(=O)N1CCN(Cc2ccc(Cl)cc2)CC1)S(=O)(=O)c1ccc(C(F)(F)F)cn1`?
**A.** t1/2 [1]: < 2 min; Activity (Staphylococcus aureus): inactive; inhibition (Klebsiella pneumoniae): inactive; inhibition (Chlamydia trachomatis [6]): Active; inhibition (Chlamydia trachomatis [7]): Active; inhibition at 12.5 µg/mL (Chlamydia trachomatis [8]): 60%; inhibition (Cryptococcus neoformans): inactive; Activity (Escherichia coli): inactive; inhibition (Chlamydia trachomatis [3]): Active; inhibition (Chlamydia trachomatis [9]): inactive; Drug metabolism [10]: Metabolite_Detected; Activity (HEp-2): Non-Toxic; cytotoxicity at 24 h, 50 ug/ml [11]: 50%; Activity [4]: Not Active; inhibition (Chlamydia trachomatis [12]): Active; Activity [13]: Active; inhibition (Chlamydia trachomatis [14]): inactive; inhibition (Chlamydia trachomatis [15]): Active; inhibition (Chlamydia trachomatis [16]): Active
